# PLC-beta3 inh: human PLC-beta3 inhibitors, primary screen, biochemical, fluorescence; Purified PLC-beta3, fluorogenic substrate; inhibition, % at 12.2 µM; 370,000 compounds, 0.18% hits; AID 720704, 2013; in the data active = inhibition above about 11%;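 also: 0% = median of compound wells on plate and 100% = full blocker control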
# ASAP1 GAP inh: inhibitors of human ASAP1 ArfGAP activity, primary screen, biochemical, fluorescence polarization | Arf-GAP with SH3 domain, ANK repeat and PH domain-containing protein 1 (Homo sapiens), … | ASAP1-stimulated ARF1 GTP hydrolysis, GDP FP detection | inhibition, % at 16.5 µM | 360,000 compounds, 0.19% hits; in the data active = inhibition above about 25%;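 also: 0% = vehicle with enzyme and substrate and 100% = no enzyme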
# PLCg1 inh: PLC-gamma1 enzyme inhibitors, primary screen, biochemical, fluorescence, purified enzyme. 1-phosphatidylinositol 4,5-bisphosphate phosphodiesterase gamma-1 (Homo sapiens), P19174. fluorogenic substrate. inhibition, % at 12.2 µM. 370,000 compounds, 0.84% hits. AID 720700, 2013
# ARFGAP1 inh: inhibitors of rat ARFGAP1 GAP activity, primary screen, biochemical, fluorescence polarization, GDP tracer. Arfgap1-stimulated ARF1 GTP hydrolysis, GDP FP detection. inhibition, % at 16.5 µM. 360,000 compounds, 0.26% hits;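 active = inhibition above a per-plate limit, mean inhibition of low control wells plus 3 SD, cut at about 25% in these data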;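 also: 0% = DMSO wells with enzyme and 100% = wells lacking Arfgap1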
#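 material = rat Arfgap1 catalytic domain, aa 1-136 | also added = human ARF1(Δ1-17)-GTP substrate | compound dosing = one concentration, 16.5 µM, DMSO 1.26% | times = GTP hydrolysis reaction 2 h at 25 °C | measured by = FP, GDP Alexa 633 tracer displaced from anti-GDP antibody, 620/688 nm | evaluation = percent inhibition of Arfgap1-stimulated GTP hydrolysis | replication = single well per compound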
# HGIII-sPLA2 inh: human group III sPLA2 inhibitors, primary screen, biochemical, QFRET, BODIPY PC-A2 liposome substrate; Group 3 secretory phospholipase A2 (Homo sapiens), Q9NZ20; QFRET BODIPY PC-A2 liposome hydrolysis, fluorescence; inhibition, % at 12.2 µM; 370,000 compounds, 0.56% hits; AID 743126, 2013;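 active = inhibition above mean plus 3 SD of compounds lying within the high and low control bounds, cut at about 19% in these data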;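 also: 0% = median of test compound wells and 100% = no enzyme DMSO wells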
# PLCgamma1 ctr: PLC-gamma1 enzyme inhibitors, counter-screen for PLC-beta3 inhibitor project, biochemical, fluorescence; shares compounds with PLCg1 inh; purified PLC-gamma1, fluorogenic substrate; inhibition, % at 12.3 µM; 3,300 compounds, 3.1% hits; AID 743258, 2014
# PLCbeta3 conf: PLC-beta3 inhibitor confirmation, biochemical, fluorescence, purified enzyme; 3,300 compounds, 1% hits; inhibition, % at 12.3 µM; shares compounds with PLCg1 inh; fluorogenic substrate fluorescence; in the data active = inhibition above about 11%
# * marks the source's active call; other numbers are inactive results; / = no result given. Most compounds without a hit are left out; they make up all but 1.9% or so of the library. Rule as the data show it, unless noted: active = inhibition above about 9.5%; inactive = the rest.
SMILES,PLC-beta3 inh,ASAP1 GAP inh,PLCg1 inh,ARFGAP1 inh,HGIII-sPLA2 inh,PLCgamma1 ctr,PLCbeta3 conf
CC(=O)Cn1c(N2CCC(Cc3ccccc3)CC2)nc2c1c(=O)[nH]c(=O)n2C,1.1,0.1,-0.9,9.9,-2.0,/,/
Brc1ccc(CN2CCCc3nc(-c4ccccc4)ccc32)cc1,-109.1,1.7,-76.1,-2.2,7.8,/,/
O=C(NC1CCCCC1)C(c1ccncc1)N(C(=O)c1csnn1)c1ccccc1F (stereo not given),-6.6,4.7,-2.8,-5.6,10.5,/,/
O=C(Cc1c(Cl)cccc1Cl)Nc1cccc(S(=O)(=O)N2CCOCC2)c1,-0.5,-4.7,2.1,-1.2,3.8,/,/
C[C@@H]1OC(C2CCCCC2)N(C)[C@H]2C[C@H]3c4cc(-c5ccc6c(c5)OCO6)ccc4CCN3C[C@@H]12 (stereo not given in full),-1.8,/,-2.0,/,-0.6,/,/
O=C1OC(Cc2ccccc2)(c2ccccc2)c2ccccc21 (stereo not given),11.1*,7.5,11.3*,0.0,5.1,0.1,0.3
Cc1nc(SCC(=O)Nc2cccc(S(=O)(=O)N3CCOCC3)c2)nc(C)c1C,4.0,9.1,13.6*,8.9,1.2,-5.8,-3.5
O=C(NC1CCCCN(Cc2cccc(Cl)c2)C1=O)c1ccc(-c2ccccc2)cc1 (stereo not given),1.2,/,0.4,/,-0.7,/,/
CC(C)[C@@H](CO)N1Cc2nnn(Cc3ccccc3)c2-c2ccccc2S1(=O)=O,2.3,/,-0.2,/,-4.3,/,/
O=C(c1cccc(F)c1)N1CCCC(c2nc(-c3cccs3)no2)C1 (stereo not given),1.2,/,-4.0,/,-4.0,/,/
COC(=O)c1ccc(C(c2c(C)n(C)n(-c3ccccc3)c2=O)c2c(C)n(C)n(-c3ccccc3)c2=O)cc1,9.3,-0.5,12.2*,1.7,7.8,1.9,4.5
CC1CCC(C(C)C)C(OC(=O)C[n+]2cc(-c3ccc(Cl)cc3)n3c2CCC3)C1 (stereo not given),-3.4,6.0,9.9*,-9.9,6.8,-2.6,-0.8
CCOc1ccc(-c2n[nH]c(C)c2Oc2ccccc2OC)c(O)c1,2.6,2.5,9.6*,2.6,-21.5,-3.8,-2.0
CCCNC(=O)Nc1cccc(NC(C)=O)c1,-5.8,2.3,0.1,-4.5,-3.8,/,/
O=C1[C@H]2[C@@H](c3ccccc3)N[C@]3(CCCN(Cc4ccco4)C3=O)[C@H]2C(=O)N1Cc1ccccc1,-4.5,-12.3,0.6,-18.2,-2.3,/,/
O=C(Nc1ccccc1)c1cc([N+](=O)[O-])ccc1NC1CCCCC1,9.1,4.4,9.8*,-4.3,-3.7,-0.6,-3.4
O=C(Nc1ccc(Cl)cc1C(=O)N1CCCCC1)c1ccco1,-7.7,-7.0,1.3,12.5,0.9,/,/
COCCN1Cc2cc(C(=O)OC)c3c(c2C1=O)c1cc(F)ccc1n3C(=O)c1ccccc1,-34.2,-1.3,-26.8,-1.7,-4.5,/,/
Cc1ccc(NS(=O)(=O)c2c(F)cc(F)c(Cl)c2F)cc1S(=O)(=O)N1CCOCC1,9.9,-1.4,9.8*,4.7,-31.6,-2.3,-3.4
COc1ccc(-c2noc(C3CCCN(C(=O)N[C@@H]4C[C@H]4c4ccccc4)C3)n2)cc1 (stereo not given in full),6.1,/,6.4,/,-6.3,/,/
CC(=O)c1ccc(N(C(=O)c2csnn2)C(C(=O)NC2CCCC2)c2ccccc2)cc1 (stereo not given),3.0,11.0,10.9*,5.9,6.5,-3.6,0.8
O=C(CSc1nnc(CCCN2C(=O)c3cccc4cccc(c34)C2=O)n1-c1ccccc1)NCCCO,-13.6,0.3,-16.1,0.9,-11.3,/,/
C=CCn1c2ccccc2c2nnc(SCCN3CCCCC3)nc21,-10.9,1.5,-5.8,4.5,-8.4,/,/
COc1ccc(CNC(=O)O[C@H]2CC[C@@]34CCCN3C(=O)CCC[C@H]4C2)cc1,4.7,/,3.8,/,1.2,/,/
c1ccc2c(c1)OC(CCCN1CCCCC1)c1ccccc1S2 (stereo not given),4.2,5.5,10.5*,-14.2,-1.2,-4.5,0.9
SMILES,PLC-beta3 inh,ASAP1 GAP inh,PLCg1 inh,ARFGAP1 inh,HGIII-sPLA2 inh,PLCgamma1 ctr,PLCbeta3 conf
CCC(C)NCCCOc1cc(Cl)ccc1Cl (stereo not given),2.0,7.9,0.9,-5.1,-5.1,/,/
Nn1c(SCC(=O)N2CCOCC2)nnc1-c1cc(-c2ccc(F)cc2)n[nH]1,3.6,/,0.4,/,-2.3,/,/
O=C(NCc1cccnc1)c1cc(C2CCCN(C(=O)c3cccs3)C2)on1 (stereo not given),8.9,-8.1,16.2*,4.4,3.6,-1.4,4.5
O=[N+]([O-])c1ccc(S(=O)(=O)c2ccccc2)nc1,-0.4,6.1,2.7,-5.4,1.0,/,/
COC(=O)C1=C(C)OC(N)=C(C#N)C1c1ccccc1 (stereo not given),-2.8,3.9,-0.7,-14.2,-21.3,/,/
O=C(OCc1ccccc1Cl)c1cccnc1Cl,7.8,-0.1,13.9*,-2.9,0.5,-8.0,-2.1
CC(=O)Nc1ccc(S(=O)(=O)NC2CC(=O)N(c3ccc(C)c(C)c3)C2)cc1 (stereo not given),-2.9,5.4,12.4*,-11.8,-12.4,-1.9,-0.2
CC(COc1cc(F)cc(F)c1)CN1CCC(C(O)(c2ccccc2)c2ccccc2)CC1 (stereo not given),8.2,/,3.1,/,-13.2,/,/
CCCn1nc(C(=O)NCC(C)(C)N2CCOCC2)c2ccccc2c1=O,8.6,-5.4,9.7*,7.2,9.1,-3.0,-0.7
Cc1cccc(-n2c(-c3ccccc3)c[nH]c2=S)c1C,1.3,12.0,2.7,-3.7,15.3,/,/
CCC(C(=O)Nc1ccccc1N1CCCC1)c1ccccc1F (stereo not given),-4.0,/,-1.9,/,8.7,/,/
Cc1cc(C(=O)N2CCCC(C(=O)c3cccc4ccccc34)C2)nc(C)n1 (stereo not given),-1.1,-5.5,10.0*,4.0,-3.5,-2.1,-4.4
CC1(C(=O)Nc2cccc(NS(C)(=O)=O)c2)Cc2c(-c3ccc(C(N)=O)cc3)ccnc2O1 (stereo not given),6.3,4.1,10.5*,1.4,1.1,7.2,1.8
CCOC(=O)C1(C)CCCCCN1C(=O)c1ccc(C(F)(F)F)nc1C (stereo not given),4.7,9.1,3.8,4.5,-7.6,/,/
COC(=O)C12C=C3CC(C)=C3C(=O)N1Cc1[nH]c3ccccc3c1C2 (stereo not given),-112.8,/,-83.0,/,-9.0,/,/
